What was measured:
P2X purinoceptor 3 = target: T1, P2X purinoceptor 3 (Rattus norvegicus, UniProt P49654); assay: Inhibition of inward ion current elicited by ATP was determined at recombinant P2X3 receptor expressed in Xenopus oocytes; type: functional, cell-based, Oocyte
T1 sequence (P49654 whole entry): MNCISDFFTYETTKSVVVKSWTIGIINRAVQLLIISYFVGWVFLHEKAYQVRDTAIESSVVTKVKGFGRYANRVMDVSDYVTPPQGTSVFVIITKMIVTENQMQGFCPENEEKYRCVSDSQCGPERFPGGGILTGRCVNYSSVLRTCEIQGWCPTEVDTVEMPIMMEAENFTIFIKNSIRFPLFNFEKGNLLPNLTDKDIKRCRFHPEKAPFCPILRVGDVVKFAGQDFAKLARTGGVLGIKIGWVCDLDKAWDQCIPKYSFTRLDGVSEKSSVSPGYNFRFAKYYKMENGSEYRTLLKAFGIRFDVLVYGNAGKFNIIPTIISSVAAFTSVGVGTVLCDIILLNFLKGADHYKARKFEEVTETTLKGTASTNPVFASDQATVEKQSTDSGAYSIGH

P2Y purinoceptor 1 [1] = target: T2, P2Y purinoceptor 1 (Meleagris gallopavo, UniProt P49652); assay: Inhibition of 10 nM 2-MeS-ADP-stimulated phospholipase C in turkey erythrocyte membrane; type: functional, cell membranes
In short: (§1)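 Turkey erythrocytes labelled 18-24 h at 37 °C with 2-[³H]myo-inositol in inositol-free DMEM, then lysed hypotonically (5 mM sodium phosphate pH 7.4, 5 mM MgCl₂, 1 mM EGTA) to make ghosts. Ghosts were incubated 5 min at 30 °C in pH 7.0 Hepes/KCl buffer with 1 µM GTPγS and 10 nM 2-MeSADP. Total [³H]inositol phosphates were measured by anion-exchange chromatography; 3-8 independent determinations.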

P2X purinoceptor 2 = target: T3, P2X purinoceptor 2 (Rattus norvegicus, UniProt P49653); assay: Inhibition of inward ion current elicited by ATP at P2X2 receptor expressed in Xenopus oocytes; type: functional, cell-based, Oocyte
T3 sequence (P49653 whole entry): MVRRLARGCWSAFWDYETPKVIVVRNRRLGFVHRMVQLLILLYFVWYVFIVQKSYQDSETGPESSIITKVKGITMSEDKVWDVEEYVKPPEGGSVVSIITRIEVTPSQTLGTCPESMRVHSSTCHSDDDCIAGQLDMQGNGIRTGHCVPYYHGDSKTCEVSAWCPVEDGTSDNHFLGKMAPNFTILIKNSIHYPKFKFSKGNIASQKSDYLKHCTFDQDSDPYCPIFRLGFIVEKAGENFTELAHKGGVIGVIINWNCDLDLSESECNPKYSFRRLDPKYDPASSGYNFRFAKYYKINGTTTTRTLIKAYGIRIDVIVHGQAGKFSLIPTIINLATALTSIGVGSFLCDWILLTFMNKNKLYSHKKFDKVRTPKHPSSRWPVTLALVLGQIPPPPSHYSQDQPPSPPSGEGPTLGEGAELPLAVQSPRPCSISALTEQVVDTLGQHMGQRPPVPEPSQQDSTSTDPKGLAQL

P2X purinoceptor 1 = target: T4, P2X purinoceptor 1 (Rattus norvegicus, UniProt P47824); assay: Inhibition of inward ion current elicited by ATP at P2X1 receptor expressed in Xenopus oocytes; type: functional, cell-based, Oocyte
T4 sequence (P47824 whole entry): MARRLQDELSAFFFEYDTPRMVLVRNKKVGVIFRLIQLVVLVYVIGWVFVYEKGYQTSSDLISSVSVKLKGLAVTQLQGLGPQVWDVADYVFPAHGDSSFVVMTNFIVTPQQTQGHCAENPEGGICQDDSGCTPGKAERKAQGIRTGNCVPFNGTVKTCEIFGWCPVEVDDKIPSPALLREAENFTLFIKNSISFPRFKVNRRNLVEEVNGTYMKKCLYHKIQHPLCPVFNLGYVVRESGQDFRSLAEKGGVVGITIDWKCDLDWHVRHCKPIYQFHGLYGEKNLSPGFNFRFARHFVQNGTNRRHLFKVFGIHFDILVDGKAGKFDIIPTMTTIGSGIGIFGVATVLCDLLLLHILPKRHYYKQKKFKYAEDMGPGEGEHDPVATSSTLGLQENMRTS

[2] = target: T5, P2X purinoceptor 1 (Rattus norvegicus) (UniProt P47824); assay: Inhibition of inward ion current elicited by ATP at P2X1 receptor expressed in Xenopus oocytes at 10 uM; type: functional, cell-based; details: Oocyte
T5 sequence (whole entry): T4 sequence (P47824 whole entry)

P2Y purinoceptor 1 [3] = target: T2, P2Y purinoceptor 1; assay: Inhibition of 10 nM 2-MeS-ADP-stimulated phospholipase C in turkey erythrocyte membranes using [3H]inositol; type: functional, cell membranes; in short: as §1
[4] = target: T6, P2X purinoceptor 7 (Homo sapiens) (UniProt Q99572); assay: Percent inhibition of ATP-induced K+ efflux (ethidium influx) in suspended HEK293 cells expressing human P2X7 receptor; type: functional, cell-based; details: concentration not given here
T6 sequence (whole entry): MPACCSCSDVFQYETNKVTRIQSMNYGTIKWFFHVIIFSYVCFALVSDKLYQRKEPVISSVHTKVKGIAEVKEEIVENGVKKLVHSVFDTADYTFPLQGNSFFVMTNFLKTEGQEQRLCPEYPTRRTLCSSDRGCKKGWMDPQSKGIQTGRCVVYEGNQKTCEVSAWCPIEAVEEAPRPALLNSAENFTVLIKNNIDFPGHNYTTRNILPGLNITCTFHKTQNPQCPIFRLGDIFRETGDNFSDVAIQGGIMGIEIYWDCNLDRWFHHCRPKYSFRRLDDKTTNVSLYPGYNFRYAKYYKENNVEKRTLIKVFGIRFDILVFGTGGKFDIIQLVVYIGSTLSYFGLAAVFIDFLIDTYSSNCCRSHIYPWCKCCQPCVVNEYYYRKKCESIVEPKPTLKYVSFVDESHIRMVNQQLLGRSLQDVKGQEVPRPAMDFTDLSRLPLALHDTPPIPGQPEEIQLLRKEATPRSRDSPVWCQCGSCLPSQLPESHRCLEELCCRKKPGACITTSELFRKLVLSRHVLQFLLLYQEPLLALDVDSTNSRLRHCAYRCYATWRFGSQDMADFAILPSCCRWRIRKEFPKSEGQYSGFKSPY
In short: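 Trypsinised HEK293 cells stably expressing human P2X7 were suspended in divalent cation-free saline in a stirred cuvette at 37 °C with 20 µM ethidium bromide. Cells were treated with 30 µM compound, then 300 µM ATP.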

[5] = target: T6, P2X purinoceptor 7 (Homo sapiens); assay: Percent inhibition of ATP-induced K+ efflux (with cations) in adherent HEK293 cells expressing human P2X7 receptor; type: functional, cell-based; details: concentration not given here
In short: (§2)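 Adherent HEK293 cells stably expressing human P2X7, grown to 90% confluence, in saline with 1 mM MgCl₂ and 1.5 mM CaCl₂ (pH 7.5). Pretreated with 30 µM compound, then 3 mM ATP for 10 min at 37 °C. Cell K⁺ was extracted in 10% HNO₃ for 2 h and read by atomic absorbance relative to untreated cells. n=3, each in duplicate.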

[6] = target: T6, P2X purinoceptor 7 (Homo sapiens); assay: Percentage inhibition of ATP-induced K+ efflux (cation free) in adherent HEK293 cells expressing human P2X7 receptor; type: functional, cell-based; details: concentration not given here
In short: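 Adherent HEK293 cells stably expressing human P2X7, in divalent cation-free saline (no added MgCl₂ or CaCl₂; pH 7.5). Pretreated with 30 µM compound, then 3 mM ATP for 10 min at 37 °C. Residual cell K⁺ was extracted in 10% HNO₃ for 2 h and measured by atomic absorbance against untreated cells. n=3, each in duplicate.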

P2X purinoceptor 6 [7] = target: T7, P2X purinoceptor 6 (Rattus norvegicus, UniProt P51579); assay: Inhibition of inward ion current elicited by ATP at rat P2X6 receptor (mutant type); type: functional
Target sequence in this assay (P51579 whole entry, looked up): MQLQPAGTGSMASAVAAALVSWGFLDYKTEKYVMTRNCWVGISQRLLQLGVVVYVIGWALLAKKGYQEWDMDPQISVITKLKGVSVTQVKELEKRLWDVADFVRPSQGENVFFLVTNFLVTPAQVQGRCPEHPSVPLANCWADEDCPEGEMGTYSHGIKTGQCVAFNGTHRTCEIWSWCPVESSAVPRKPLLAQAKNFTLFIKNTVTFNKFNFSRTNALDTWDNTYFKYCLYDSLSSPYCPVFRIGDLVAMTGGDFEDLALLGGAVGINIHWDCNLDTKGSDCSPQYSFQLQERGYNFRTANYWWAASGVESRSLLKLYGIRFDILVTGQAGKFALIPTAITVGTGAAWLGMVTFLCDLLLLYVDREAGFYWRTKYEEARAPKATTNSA

P2X purinoceptor 4 [8] = target: P2X purinoceptor 4 (Rattus norvegicus, UniProt P51577); assay: Inhibition of inward ion current elicited by ATP at rat P2X4 receptor (mutant type); type: functional
P2X purinoceptor 6 [9] = target: T7, P2X purinoceptor 6; assay: Inhibition of inward ion current elicited by ATP at rat P2X6 receptor (wild type); type: functional
Target sequence in this assay (P51579 whole entry): as the sequence (P51579 whole entry, looked up) above

P2X purinoceptor 4 [10] = target: T8, P2X purinoceptor 4 (Rattus norvegicus, UniProt P51577); assay: Inhibition of inward ion current elicited by ATP at rat P2X4 receptor (wild type); type: functional
T8 sequence (P51577 whole entry): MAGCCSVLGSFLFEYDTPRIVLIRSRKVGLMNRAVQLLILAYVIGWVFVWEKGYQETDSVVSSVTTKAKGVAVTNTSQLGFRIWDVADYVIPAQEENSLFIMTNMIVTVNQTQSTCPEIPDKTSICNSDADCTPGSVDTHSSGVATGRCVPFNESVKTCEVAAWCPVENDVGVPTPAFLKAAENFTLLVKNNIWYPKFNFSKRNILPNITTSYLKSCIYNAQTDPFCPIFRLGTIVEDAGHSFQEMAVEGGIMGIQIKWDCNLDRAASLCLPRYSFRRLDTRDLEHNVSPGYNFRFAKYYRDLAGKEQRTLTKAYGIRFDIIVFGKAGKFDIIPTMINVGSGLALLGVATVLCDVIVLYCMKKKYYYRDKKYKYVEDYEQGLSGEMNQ

[11] = target: T6, P2X purinoceptor 7 (Homo sapiens); assay: Inhibition of ATP-induced K+ efflux (with cations) in adherent HEK293 cells expressing human P2X7 receptor; type: functional, cell-based; details: concentration not given here; in short: as §2

T2 sequence (P49652 whole entry): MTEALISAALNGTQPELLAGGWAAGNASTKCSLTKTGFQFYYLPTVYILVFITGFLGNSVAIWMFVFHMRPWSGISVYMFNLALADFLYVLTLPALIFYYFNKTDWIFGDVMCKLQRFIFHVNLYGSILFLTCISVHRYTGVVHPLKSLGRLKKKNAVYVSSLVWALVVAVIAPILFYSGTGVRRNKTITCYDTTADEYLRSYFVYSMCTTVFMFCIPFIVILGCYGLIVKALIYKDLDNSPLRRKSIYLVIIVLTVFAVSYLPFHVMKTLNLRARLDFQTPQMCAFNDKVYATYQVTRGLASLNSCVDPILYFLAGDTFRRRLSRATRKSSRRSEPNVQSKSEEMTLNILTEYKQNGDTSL

Row | Structure (SMILES) | IC50 (P2X purinoceptor 3) [nM] | IC50 (P2X purinoceptor 2) [nM] | IC50 (P2X purinoceptor 1) [nM] | IC50 (P2Y purinoceptor 1 [3]) [nM] | also measured
1 | Cc1nc(/N=N/c2ccccc2)c(COP(=O)(O)O)c(C=O)c1O | 480 | 1200 | 42 | – | IC50 (P2Y purinoceptor 1 [1]): 54000 nM
2 | Cc1nc(/N=N/c2ccccc2)c(COP(=O)(O)O)c(COP(=O)(O)O)c1O | – | – | – | > 100000 | inhibition [2]: 50%
3 | Cc1nc(/N=N/c2ccc(C(=O)O)cc2)c2c(c1O)COP(=O)(O)OC2 | – | – | – | – | inhibition [2]: 39%
4 | CNc1ncnc2c1ncn2[C@H]1C[C@H](OP(=O)(O)O)[C@@H](COP(=O)(O)O)O1 | – | – | – | – | inhibition [4]: 100%; inhibition [5]: 37%; inhibition [6]: 24%
5 | Cc1nc(/N=N/c2ccc(S(=O)(=O)O)cc2S(=O)(=O)O)c(COP(=O)(O)O)c(C=O)c1O | 240 | 1600 | 99 | 16600 | IC50 (P2X purinoceptor 6 [7]): 2000 nM; IC50 (P2X purinoceptor 4 [8]): 2600 nM; IC50 (P2X purinoceptor 6 [9]): > 500000 nM; IC50 (P2X purinoceptor 4 [10]): > 500000 nM
6 | Cc1nc(/N=N/c2ccc(C(=O)O)cc2)c(COP(=O)(O)O)c(C=O)c1O | 140 | 11900 | 9.4 | 100000 | –

Second part, led by results:

Row | IC50 (P2X purinoceptor 3) [nM] | IC50 (P2X purinoceptor 2) [nM] | IC50 (P2X purinoceptor 1) [nM] | IC50 (P2Y purinoceptor 1 [3]) [nM] | Structure (SMILES) | also measured
7 | 25 | 280 | 11 | 14500 | Cc1nc(/N=N/c2cc(CP(=O)(O)O)cc(CP(=O)(O)O)c2)c(CP(=O)(O)O)c(C=O)c1O | inhibition [4]: 84%; inhibition [5]: 0%; inhibition [6]: -5%
8 | 36 | 948 | 12 | 27000 | Cc1nc(/N=N/c2ccc(P(=O)(O)O)cc2)c(CP(=O)(O)O)c(C=O)c1O | –
9 | – | 398 | 43 | 21400 | Cc1nc(/N=N/c2cc(S(=O)(=O)O)ccc2S(=O)(=O)O)c(COP(=O)(O)O)c(C=O)c1O [ISOPPADS] | inhibition [4]: 100%; inhibition [11]: 81%; inhibition [6]: 67%
10 | 330 | 486 | 37 | – | Cc1nc(/N=N/c2cc(C(=O)O)ccc2C(=O)O)c(CP(=O)(O)O)c(C=O)c1O | –
11 | 128 | 150 | 8.1 | – | Cc1nc(/N=N/c2ccc(C(=O)O)cc2)c(CP(=O)(O)O)c(C=O)c1O | –

Reference: ChEMBL document CHEMBL1134335, “Structure-activity relationships of pyridoxal phosphate derivatives as potent and selective antagonists of P2X1 receptors” (J Med Chem, 2001)
